Assay: Toxicity liver stage against HepG2, at 10uM
Type: cell-based
Parameters: test concentration 10 uM, cell line HepG2-A16-CD81EGFP
Details: human, HepG2-A16-CD81EGFP cells; read-out: INHIBITION
Method in brief: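 Uninfected HepG2-A16-CD81EGFP cells, 3 × 10^3 per well, 1536-well, plated on prespotted compound at 10 μM final, parasite-free screening media added to match infected plates; puromycin 10 μM positive, DMSO 0.5% negative; run in parallel with 48 h PbLuc assay at 37 °C, 5% CO2; viability by CellTiter-Glo luminescence, normalized to controls.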

Row | Structure (SMILES) | cytotoxicity at 10 µM [%]
1 | COc1ccc(Nc2c[nH]c(=O)[nH]c2=O)cc1 | 14.2
2 | O=C(Cc1csc(-c2ccccc2Cl)n1)NCc1cccc(C(=O)O)c1 | -3.67
3 | Cc1nnc([C@H]2C[C@H]3OCC[C@H]3N(S(=O)(=O)CC(C)C)C2)o1 | -5.27
4 | O=C(C1CC=CC1)N1CC[C@@H]2O[C@@H](COCC3CCOCC3)CC[C@@H]21 | 5.51
5 | COc1cc(-c2n[nH]c(CO)n2)cc(OC)c1OC | -4.91
6 | CN(CCc1ccccc1)Cc1c(C2CCOCC2)[nH]c2ncccc12 | 4.21
7 | CC(C)(C)NC(=O)C1(Cc2ccccc2-c2ccncc2)CCOCC1 | -6.99
8 | COCC(=O)N1CCC(c2csc(NC(C)=O)n2)CC1 | -28.6
9 | CC(=O)N1CCC(Cc2cnc(-n3ccnc3)cn2)CC1 | -38.8
10 | Cc1nc(Nc2nnc(C)s2)cc(C2CCCN2c2ccncc2)n1 (stereo not given) | -9.99
11 | COCCC(=O)N1CCCC1c1nccc(C)n1 (stereo not given) | -19.2
12 | C=Cn1ncc(CN2CCc3nc(-c4ccncc4)nc(O)c3C2)c1C | -4.45
13 | CCCc1cc(C(=O)NC(c2ccccc2)c2n[nH]c(C)n2)[nH]n1 (stereo not given) | 2.99
14 | O=C(NCc1ccnc(OCC(F)(F)F)c1)NCC1CCOC1 (stereo not given) | -3.22
15 | O=C(c1cc[nH]n1)N1CCN(C(c2ccccc2)C(F)(F)F)CC1 (stereo not given) | -6.36
16 | C(=C\c1ccccc1)/CNCC1CCc2nncn2C1 (stereo not given) | 16.8
17 | CN1CCN(C)C(CNC(=O)N(C)Cc2ccccc2Cl)C1 (stereo not given) | 0.339
18 | Cc1ccc(CNC(=O)c2ccc(=O)n(C)n2)c(OCC2CC2)c1 | -5.92
19 | COc1ccc(CN(C)C(=O)CN2CC(n3cc(C)cn3)C2)cc1F | 1.59
20 | O=C(OCCNc1ncccn1)c1ccc(Br)s1 | -2.64
21 | O=C(c1ccoc1)N(Cc1cccnc1)C1CC1 | -13.2
22 | Cc1ccc(C(=O)NCc2cccnc2-n2cncn2)cc1S(C)(=O)=O | 4.5
23 | Cc1noc(C(C)N2CCN(CCC(=O)N3CCOCC3)CC2)n1 (stereo not given) | -0.0308

Row | Structure (SMILES) | cytotoxicity at 10 µM [%]
24 | COCCOCCNC(=O)C(C)Oc1ccccc1C(F)(F)F (stereo not given) | 0.295
25 | CC(NCCN1CCN(C(=O)C2CCCC2)CC1)c1cnn(C)c1 (stereo not given) | -4.59
26 | Cc1ccc(CN(C(=O)C(C)S(C)(=O)=O)C2CC2)cc1C (stereo not given) | 3.28
27 | CC1CCC(NC(=O)NCC(C)(C)CCS(C)(=O)=O)CC1 (stereo not given) | 9.61
28 | COc1c(C)cnc(CN2CCCC(c3noc(C4CC4)n3)C2)c1C (stereo not given) | -1.62
29 | Cc1ccc(S(=O)(=O)N(CC2CCOC2)C2CC2)cc1N(C)C (stereo not given) | -9.77
30 | COc1c(C(=O)N2CCC(COCc3ccccc3)C2)c(C)nn1C (stereo not given) | 7.39
31 | CCCc1nnc(NC(=O)N2CCCC(NC(C)=O)C2)s1 (stereo not given) | 5.41
32 | CSCCC(C)NC(=O)CCN1C(=O)CCc2cc(F)ccc21 (stereo not given) | 6.79
33 | O=C1CCCN1C1CCN(S(=O)(=O)CCOc2ccc(F)cc2)CC1 | 5.94
34 | CC(c1ccco1)N(C)Cc1cccc(C(=O)Nc2nccn2C)c1 (stereo not given) | -7.33
35 | CC(C)c1nc(CN(C)C(=O)[C@H](N)Cc2ccc(Cl)cc2)cs1 | -154
36 | Cc1ccc(C(N)=O)c(N2Cc3cnc(C(C)(C)C)nc3C2)n1 | 8.05
37 | Cc1cc(C)nc(N2CCCC(c3nccn3CCCN(C)C)C2)c1 (stereo not given) | -7.97
38 | COc1cccc(C(C(=O)O)N2CCSCC2)c1F (stereo not given) | -12.9
39 | Cc1noc(-c2ccc(N3CCN(Cc4ncccc4C)CC3)nc2)n1 | -3.35
40 | O=C(c1ccc(C2CCCN2C(=O)c2ccoc2)s1)N1CCOCC1 (stereo not given) | -156
41 | Cc1nn(C)c(C)c1C1CCCN1C(=O)c1ccc(N(C)C)nc1 (stereo not given) | -7.19
42 | Cn1nnc2c1CCN(Cc1ccncc1)C2COCc1ccccc1 (stereo not given) | -134
43 | CN(C)c1cc(NCc2cnc3n2CCN(CC2CC2)CC3)ncn1 | -2.57
44 | O=C(c1cnc2n1CCN(Cc1ccccc1)C2)N1CCCC1 | -73.9
45 | Cc1ccc(N2CCCC3(COCCN(c4ccccn4)C3)C2)nn1 (stereo not given) | -119

— ChEMBL document CHEMBL4513216, “Probing the Open Global Health Chemical Diversity Library for Multistage-Active Starting Points for Next-Generation Antimalarials” (ACS Infect Dis, 2020)
